PostGolgi ctrl: inhibits growth of the yeast control strain; AID 738; efflux-deficient yeast background strain, growth absorbance A615, 16 h; 5% of 98,000 active; inhibition, % at 10 µM
PostGolgi yeast: growth inhibition of a yeast mutant, post-Golgi transport screen; 0.9% of 98,000 active; post-Golgi transport phenotypic cell assay; inhibition, % at 10 µM;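 note: yeast cells grown in 1536-well plates; yeast grown about 18 h at 30C before absorbance read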
E coli WT exp: E. coli BW25113 growth inhibition, expanded screen. OD600 absorbance. growth inhibition, % at 100 µM. 0.15% of 98,000 active. AID 710;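 active = growth inhibition above about 50% at one test dose, limit read from the data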;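 note: growth measured after 20 h incubation at 37 °C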
Cav3 T inh: blocks human Cav3.2 T-type calcium channel; O95180; Cav3.2-expressing cells, Fluo-4 calcium fluorescence FDSS; active compounds read low; B-score at 10 µM; 4% of 100,000 active; AID 449739;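 active = single-dose well whose peak fluorescence ratio is a statistical outlier from its plate by either plate-standardised score or position-corrected B-score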
Target sequence (O95180 whole entry, looked up): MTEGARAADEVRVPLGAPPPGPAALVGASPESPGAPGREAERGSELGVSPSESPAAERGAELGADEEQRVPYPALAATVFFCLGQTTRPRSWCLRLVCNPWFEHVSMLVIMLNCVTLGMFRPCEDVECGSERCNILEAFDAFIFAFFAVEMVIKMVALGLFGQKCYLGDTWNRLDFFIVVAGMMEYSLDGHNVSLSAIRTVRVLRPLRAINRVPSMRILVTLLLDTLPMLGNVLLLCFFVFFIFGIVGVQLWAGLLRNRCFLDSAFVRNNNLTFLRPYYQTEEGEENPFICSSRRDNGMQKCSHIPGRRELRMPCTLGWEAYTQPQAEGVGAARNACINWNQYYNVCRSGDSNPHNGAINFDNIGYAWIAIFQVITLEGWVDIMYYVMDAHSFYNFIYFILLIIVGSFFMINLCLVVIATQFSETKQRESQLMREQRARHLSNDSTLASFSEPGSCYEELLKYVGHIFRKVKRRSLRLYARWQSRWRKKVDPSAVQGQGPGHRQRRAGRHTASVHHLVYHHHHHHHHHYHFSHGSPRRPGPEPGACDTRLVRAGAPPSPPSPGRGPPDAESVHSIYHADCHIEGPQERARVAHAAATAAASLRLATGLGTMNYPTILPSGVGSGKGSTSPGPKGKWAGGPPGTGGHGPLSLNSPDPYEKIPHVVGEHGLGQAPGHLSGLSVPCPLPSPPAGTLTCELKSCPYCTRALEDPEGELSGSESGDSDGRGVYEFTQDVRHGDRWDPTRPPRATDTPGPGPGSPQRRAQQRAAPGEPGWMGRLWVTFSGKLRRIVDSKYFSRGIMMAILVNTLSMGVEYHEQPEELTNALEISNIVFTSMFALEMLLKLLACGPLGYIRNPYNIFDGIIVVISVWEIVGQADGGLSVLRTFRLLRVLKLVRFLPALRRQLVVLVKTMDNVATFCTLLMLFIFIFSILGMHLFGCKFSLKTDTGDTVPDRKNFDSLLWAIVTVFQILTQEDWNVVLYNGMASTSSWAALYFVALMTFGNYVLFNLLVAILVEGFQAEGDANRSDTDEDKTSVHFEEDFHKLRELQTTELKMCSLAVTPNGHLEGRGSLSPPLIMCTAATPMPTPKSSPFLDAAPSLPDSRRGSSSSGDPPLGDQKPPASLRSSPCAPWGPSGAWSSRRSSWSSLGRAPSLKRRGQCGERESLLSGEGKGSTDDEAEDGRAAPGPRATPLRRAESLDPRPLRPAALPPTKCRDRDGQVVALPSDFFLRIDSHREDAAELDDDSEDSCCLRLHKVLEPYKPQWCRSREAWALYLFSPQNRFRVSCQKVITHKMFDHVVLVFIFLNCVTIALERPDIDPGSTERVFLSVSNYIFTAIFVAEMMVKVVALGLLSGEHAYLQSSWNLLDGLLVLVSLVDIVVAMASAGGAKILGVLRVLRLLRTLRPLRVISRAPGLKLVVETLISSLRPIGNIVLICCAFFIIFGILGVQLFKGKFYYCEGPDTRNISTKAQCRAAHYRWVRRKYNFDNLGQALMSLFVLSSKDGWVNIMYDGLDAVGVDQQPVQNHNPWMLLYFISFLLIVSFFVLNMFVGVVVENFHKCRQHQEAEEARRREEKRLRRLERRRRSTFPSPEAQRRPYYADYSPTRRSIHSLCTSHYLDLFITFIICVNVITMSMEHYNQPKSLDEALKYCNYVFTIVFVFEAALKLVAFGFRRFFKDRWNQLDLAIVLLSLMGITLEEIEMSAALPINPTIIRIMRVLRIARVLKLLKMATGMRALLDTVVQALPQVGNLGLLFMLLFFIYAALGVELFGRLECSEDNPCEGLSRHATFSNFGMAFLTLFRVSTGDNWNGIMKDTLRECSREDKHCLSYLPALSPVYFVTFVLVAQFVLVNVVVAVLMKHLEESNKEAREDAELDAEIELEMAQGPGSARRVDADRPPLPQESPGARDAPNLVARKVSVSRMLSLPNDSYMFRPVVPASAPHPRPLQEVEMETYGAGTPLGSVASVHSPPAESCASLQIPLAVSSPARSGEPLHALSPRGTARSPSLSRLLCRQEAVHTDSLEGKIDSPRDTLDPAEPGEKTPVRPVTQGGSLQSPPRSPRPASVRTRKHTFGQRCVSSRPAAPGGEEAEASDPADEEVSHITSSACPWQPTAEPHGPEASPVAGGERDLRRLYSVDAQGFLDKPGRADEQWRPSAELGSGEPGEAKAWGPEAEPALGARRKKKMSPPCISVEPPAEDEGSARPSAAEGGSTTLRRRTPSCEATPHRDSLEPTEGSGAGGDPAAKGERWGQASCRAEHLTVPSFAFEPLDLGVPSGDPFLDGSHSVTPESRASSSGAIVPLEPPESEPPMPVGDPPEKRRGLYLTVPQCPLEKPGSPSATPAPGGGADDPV
Ecoli tolC: growth inhibitors of E. coli BW25113 tolC mutant; OD615; growth inhibition, % at 10 µM (by protocol); 2.2% of 65,000 active; AID 573;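 active = growth inhibition at or above a cutoff equal to the mean over every tested compound plus 3 SD, cut at about 60% in these data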;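 note: growth measured after 20 h incubation at 37 °C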
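test system = E. coli BW25113 ΔtolC::kan bacteria | medium = LB with kanamycin 50 µg/mL | signal = OD at 615 nm | schedule = 37 °C, 20 h exposure | evaluation = % inhibition of E. coli growth | compound dosing = one dose of 10 µM final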
Large screens that a line does not name were inactive; ! = a repeat was not active. Shown are actives, neighbours in structure and some others; about 8.4% of the full set was active somewhere. Cut-off read from the data, not from the text of the source, unless noted: active = inhibition above about 30%; inactive = the rest.

CN(C)S(=O)(=O)Oc1cccc(C(=O)Nc2cccc(Cl)c2)c1	none (no result: Ecoli tolC)
Clc1cccc(-c2cc3nc4c(c(NCc5ccco5)n3n2)CCCC4)c1	PostGolgi ctrl 55 (no result: Ecoli tolC)
O=C(Nc1ccc2c(c1)OCO2)N1CCN(c2ncc(C(F)(F)F)cc2Cl)CC1	Cav3 T inh -6.6 (no result: Ecoli tolC)
Oc1sc(C=Nc2ccc(F)cc2)c2ccccc12	none (no result: Ecoli tolC)
Cc1cccc(NC(=S)NNC(=O)c2csc3c2CCCC3)c1	Cav3 T inh -3.5 (no result: Ecoli tolC)
CCOc1ccc2[nH]c(=O)c(C(c3nnnn3Cc3ccco3)N3CCCC(C)C3)cc2c1 (stereo not drawn)	Cav3 T inh -5.9
COc1ccc(O)c(-c2[nH]ncc2C(=O)c2ccccc2C)c1	none
O=C(Nc1ccc2c(c1)OCO2)C1CCCN(S(=O)(=O)Cc2ccccc2)C1 (stereo not drawn)	PostGolgi ctrl 42
CN(C)c1nn(C(=O)Nc2cccc(C(F)(F)F)c2)cc1-c1ccccc1	none (no result: Ecoli tolC)
CCCOc1cc2c(C#N)c(N3CCCC3)nc(N)c2c(N)n1	none (no result: PostGolgi ctrl, PostGolgi yeast, E coli WT exp, Ecoli tolC)
Cc1ccc(N=c2ssnc2Cl)cc1	none (no result: Ecoli tolC)
COC(=O)c1ccccc1NC(=O)CNc1cc(Cl)ccc1N1CCOCC1	PostGolgi ctrl 35
Cc1ccccc1CNC(=O)c1ccc(CSCc2ccccc2)cc1	Cav3 T inh -5.9 (no result: Ecoli tolC)
CC(C)(C)NC(=O)COC(=O)c1nsc(Cl)c1Cl	none (no result: PostGolgi ctrl, PostGolgi yeast, E coli WT exp, Ecoli tolC)
COc1ccc(CNC(=O)c2onc(C)c2Cl)cc1	none
COc1ccc(-c2nnc(NC(=O)c3ccc(S(=O)(=O)N4CCc5ccccc5C4)cc3)o2)cc1	Ecoli tolC 94 (no result: Cav3 T inh)
CCOC(=O)C(C(=O)Nc1cccc(C)n1)C1CCCCC1 (stereo not drawn)	none
O=Cc1cn(-c2ccccc2)nc1-c1cc2cc(O)ccc2oc1=O	none (no result: Ecoli tolC)
COc1ccc(CC(=O)Nc2c3c(nn2-c2cccc(C)c2C)CS(=O)C3)cc1OC (stereo not drawn)	none
O=C(NCC1COc2ccccc2O1)C1CCC(CNc2c(N3CCCCC3)c(=O)c2=O)CC1 (stereo not drawn)	none
CC1CCCN(C(=O)CCCn2c(=S)[nH]c3ccccc3c2=O)C1 (stereo not drawn)	none (no result: Ecoli tolC)
CCOc1ccccc1N1CCN(Cc2ccc(Br)s2)CC1	Ecoli tolC 97
Oc1ccc(/C=C/c2nc(-c3ccccc3O)n(-c3ccccc3)n2)cc1	PostGolgi ctrl 38 (no result: Ecoli tolC)
N#Cc1c(C(F)(F)F)cc(-c2cccc(Cl)c2)[nH]c1=O	Cav3 T inh -2.7 (no result: Ecoli tolC)
Cc1ccsc1C(=O)Nc1cc(C(C)(C)C)nn1-c1ccccc1	none (no result: Ecoli tolC)
C=C(C)Cn1c(-c2ccc(OC)cc2)nc2ccccc21	Cav3 T inh -5
Cc1nn(Cc2ccc(Cl)c(Cl)c2)c(C)c1NC(=O)c1cc(CC(C)C)on1	Cav3 T inh -8.6
O=C(CCCOc1ccccc1)N1CCN(c2ccc(F)cc2)CC1	Cav3 T inh -7.8 (no result: Ecoli tolC)
COc1ccccc1NS(=O)(=O)c1cc([N+](=O)[O-])ccc1N/N=C/c1c(C)[nH]c2ccccc12	none (no result: Ecoli tolC)
COc1ccc(S(=O)(=O)N(Cc2ccccc2)Cc2nc(-c3ccccc3)no2)cc1	Cav3 T inh -5.5
CCOc1nc(SCCOc2ccc(C)cc2)nc(N(C)C)n1	Cav3 T inh -6.4
C/C(O)=C(\C#N)c1nc2ccccc2[nH]1	none (no result: Ecoli tolC)
CCC(NC(=O)NCc1cccnc1)(C(F)(F)F)C(F)(F)F	none
O=C(CCc1c[nH]c2ccccc12)NC1CC1	none (no result: Ecoli tolC)
COc1ccc(CN2C(=O)CS(=O)CC2=O)cc1OC	none (no result: Ecoli tolC)
Cn1c(=O)c2ncn(CC(=O)NCCOc3ccccc3)c2n(C)c1=O	PostGolgi yeast 30
Cc1ccc(N/C=C/C(=O)C(C)(C)C)c(O)c1	none (no result: Ecoli tolC)
CC(=O)N1CCN(Cc2nc3cc(NC(=O)c4ccccc4)ccc3n2C)CC1	none (no result: Ecoli tolC)
CCOc1ccc(N2CC(C(=O)Nc3ccccc3OC)CC2=O)cc1 (stereo not drawn)	Cav3 T inh -5.09
O=C(CN1C(=O)C2C3C=CC(C3)C2C1=O)N1CC(=O)N(CCc2ccccc2)C(=O)C1 (stereo not drawn)	none
CC12CC(c3ccccc3O1)C(C(=O)NCc1ccccc1)C(=O)N2 (stereo not drawn)	PostGolgi yeast 35
O=S(=O)(c1ccccc1Cl)N1CCCC1c1nc(-c2cccc(Cl)c2)no1 (stereo not drawn)	none (no result: Ecoli tolC)
COc1ccc(NC(=O)CC2C(=O)N(CCc3ccccc3)C(=S)N2Cc2cccnc2)cc1 (stereo not drawn)	none (no result: Ecoli tolC)
CC(=O)N=c1c(C#N)cc2c(=O)n3cccc(C)c3nc2n1CC(C)C	none (no result: PostGolgi ctrl, PostGolgi yeast, E coli WT exp, Cav3 T inh)
c1csc(-c2nc3nc4ccccc4nc3n2Cc2ccc3c(c2)OCO3)c1	PostGolgi ctrl 43.5, Ecoli tolC 65.7
COc1ccc(OCc2nc(N)nc(Nc3ccc(C)cc3)n2)cc1	PostGolgi ctrl 53 (no result: Ecoli tolC)
CCC(C)N1C(=O)c2ccccc2C1C(=O)NC1CCCCCC1 (stereo not drawn)	PostGolgi ctrl 31
O=C(N/N=C/c1ccc(Sc2nc3ccccc3s2)c([N+](=O)[O-])c1)c1ccccn1	none (no result: Ecoli tolC)
C=CCc1cccc2cc(C(=O)NC)c(=O)oc12	none
COC(=O)c1sc(NC(=O)c2cnccn2)c(C(=O)OC)c1C	none (no result: PostGolgi ctrl, PostGolgi yeast, E coli WT exp)
O=C1c2ccccc2NC(c2c(Cl)cccc2Cl)N1Cc1ccccc1 (stereo not drawn)	PostGolgi ctrl 42, PostGolgi yeast 65, Cav3 T inh -11 (no result: Ecoli tolC)
COC(C[C@@H]1O[C@H]1C(=O)COCc1ccccc1)OC	none (no result: PostGolgi ctrl, PostGolgi yeast, E coli WT exp, Ecoli tolC)
COc1ccc(-c2nc3ccccc3n2Cc2ccc(C)cc2)cc1	PostGolgi ctrl 43, PostGolgi yeast 31 (no result: Ecoli tolC)
Cc1ccc(-n2ncc(C#N)c2/N=C/N2CCOCC2)cc1	none
CC(C)(C)NS(=O)(=O)c1ccc(NS(=O)(=O)c2ccc(F)cc2)cc1	none
N#CC(C#N)=c1ccc2c(c1)N1C3=C(CCCC3)CC3CCCCC31N=2 (stereo not drawn)	PostGolgi ctrl 50, PostGolgi yeast 44, Ecoli tolC 82
COc1ccc(N(C(=O)c2ccn[nH]2)C(C(=O)NC(C)(C)C)c2ccc(F)cc2)cc1 (stereo not drawn)	none (no result: Ecoli tolC)
COc1ccc(N2C(=O)CS/C2=C\[N+](=O)[O-])cc1	none (no result: Ecoli tolC)
CCOC(=O)CSc1ncc(OC)c(Sc2ccc(OC)cc2)n1	Cav3 T inh -6.6 (no result: Ecoli tolC)
Cc1ccc(S(=O)(=O)Nc2nc3ccccc3nc2N2CCN(c3ccccc3F)CC2)cc1	Cav3 T inh -3.6 (no result: Ecoli tolC)
O=C(O)CCSc1ccc2ccccc2n1	PostGolgi ctrl 44.1!
Cc1ccc2[nH]c3c(c2c1)CCCC3=O	none (no result: Ecoli tolC)
CCC(C)N(C(=O)CSc1nc(-c2ccccc2)cs1)C1CCS(=O)(=O)C1 (stereo not drawn)	none (no result: Ecoli tolC)
O=[N+]([O-])c1cc(-c2csc(NC(CO)c3nc4ccccc4n3CCOCCO)n2)ccc1Cl (stereo not drawn)	none (no result: PostGolgi ctrl, PostGolgi yeast, E coli WT exp, Ecoli tolC)
C[C@@H](O)[C@@H]1NC(=O)c2cc([N+](=O)[O-])cc(I)c2NCC[C@@H](C(N)=O)NC(=O)CNC1=O	none (no result: PostGolgi ctrl, PostGolgi yeast, E coli WT exp, Ecoli tolC)
c1csc(C(c2nnnn2C2CCCC2)N2CCOCC2)c1 (stereo not drawn)	none
COc1ccccc1S(=O)(=O)Cc1ccc(C(=O)N2CCN(c3ccccc3)CC2)o1	none
Cc1occc1-c1nnc(SCC(=O)Nc2ccccc2)n1C(C)c1ccccc1 (stereo not drawn)	Cav3 T inh -4.3
